Measured values of several laboratories.
Lines come from different studies, so protocols differ.
MET: Hepatocyte growth factor receptor (MET, Homo sapiens, UniProt P08581)
MET Y1235D: Hepatocyte growth factor receptor (MET, Homo sapiens, UniProt P08581, Y1235D)

| Compound | target | read-out | action | technique | tested at | endpoint | value |
| --- | --- | --- | --- | --- | --- | --- | --- |
| C=CC(=O)N1CCC([C@@H]2CCNc3c(C(N)=O)c(-c4ccc(Oc5ccccc5)cc4)nn32)CC1 | MET | cell-free assay | – | – | 1 µM | inhibition | 7% |
| C#Cc1cnc(Nc2ccnc(CO)c2)nc1Nc1ccccc1S(C)(=O)=NC#N (centres unmarked) | MET | cell-free assay | – | – | 1 µM | remaining signal | 83% |
| CC#CC(=O)N1CCC[C@H]1c1nc(-c2ccc(C(=O)Nc3ccccn3)cc2)c2c(N)nccn12 | MET | enzyme activity | inhibitor | – | 1 µM | inhibition | 17% |
| CN1CCN(C(=O)c2ccc(NC(=O)Nc3ccc(N(C)c4ccnc(Nc5ccc(CS(C)(=O)=O)cc5)n4)cc3)cc2)CC1 | MET Y1235D | binding | – | – | 1 µM | remaining binding | 4.4% |
| O=C1C=C(Nc2ccc(OCc3cn(Cc4ccccc4)nn3)cc2)C(=O)c2ccccc21 | MET | enzyme activity | inhibitor | radiometric | 10 µM | inhibition | 18% |
| COc1ccc2oc(-c3ccc4nc(N)oc4c3)c/c(=N\c3ccccc3NC(=O)CCN)c2c1 | MET | binding | – | – | 1 µM | remaining binding | 106% |
| N#Cc1ccc(NC(=O)Nc2ccccc2)cc1 | MET | cell-free assay | – | competition with immobilised ligand | 25 µM | remaining binding | 100% |
| Cc1ccc(NC(=O)c2ccnc(C(F)(F)F)c2)cc1-c1cc(OCCO)nc(N2CCOCC2)c1 | MET | binding | – | – | 1 µM | remaining binding | 100% |
| CCCCC(=O)Nc1ccc(-c2ccc3ncn(CCC)c(=O)c3c2)cn1 | MET | binding | – | competition with immobilised ligand | 0.5 µM | remaining binding | 96% |
| CC(C)S(=O)(=O)c1ccc2nccc(Nc3ccc4sc(C5CCCC5)nc4c3)c2c1 | MET | enzyme activity | inhibitor | – | 1 µM | activity vs control | 119% |
| COc1ccc2[nH]c3c4[nH]c5ccc(OC)cc5c4c4c(c3c2c1)C(=O)NC4=O | Hepatocyte growth factor receptor (MET, Homo sapiens, UniProt P08581, M1250T) | binding | – | – | 1 µM | remaining binding | 88% |
| C1=C/COCc2cc(ccc2OCCN2CCCC2)Nc2nccc(n2)-c2cccc(c2)COC/1 | MET Y1235D | binding | – | – | 0.1 µM | remaining binding | 100% |
| C[C@H]1CC[C@H](n2c3cnccc3c3cnc(Nc4ccc5c(n4)CCN(C(=O)CO)C5)nc32)CC1 | MET Y1235D | cell-free assay | – | – | 1 µM | remaining signal | 100% |
| Cc1cc(O)c(-c2ccc([C@@H](C)CN(C)C)cc2)c2c1[nH]c(=O)c1sccc12 | MET | cell-free assay | inhibitor | – | 0.1 µM | inhibition | -0.782% |
